Test results published in ChEMBL document CHEMBL1142465, “Novel potent inhibitors of A. thaliana cytokinin oxidase/dehydrogenase” (Bioorg Med Chem, 2008).

Legend:
Amaranthus [1] = experiment: Cytokinin-like effect in Amaranthus cotyledons assessed as dark induction of betacyanin synthesis at 100 umol/L relative to 6-benzylaminopurine; type: functional; settings: at 100 µM
Histidine kinase 3 = biological target: T1, Histidine kinase 3 (Arabidopsis thaliana, UniProt Q9C5U1); experiment: Activation of Arabidopsis thaliana AHK3 receptor expressed in Escherichia coli KMI001 by beta-galactosidase activity
T1 sequence (Q9C5U1 whole entry): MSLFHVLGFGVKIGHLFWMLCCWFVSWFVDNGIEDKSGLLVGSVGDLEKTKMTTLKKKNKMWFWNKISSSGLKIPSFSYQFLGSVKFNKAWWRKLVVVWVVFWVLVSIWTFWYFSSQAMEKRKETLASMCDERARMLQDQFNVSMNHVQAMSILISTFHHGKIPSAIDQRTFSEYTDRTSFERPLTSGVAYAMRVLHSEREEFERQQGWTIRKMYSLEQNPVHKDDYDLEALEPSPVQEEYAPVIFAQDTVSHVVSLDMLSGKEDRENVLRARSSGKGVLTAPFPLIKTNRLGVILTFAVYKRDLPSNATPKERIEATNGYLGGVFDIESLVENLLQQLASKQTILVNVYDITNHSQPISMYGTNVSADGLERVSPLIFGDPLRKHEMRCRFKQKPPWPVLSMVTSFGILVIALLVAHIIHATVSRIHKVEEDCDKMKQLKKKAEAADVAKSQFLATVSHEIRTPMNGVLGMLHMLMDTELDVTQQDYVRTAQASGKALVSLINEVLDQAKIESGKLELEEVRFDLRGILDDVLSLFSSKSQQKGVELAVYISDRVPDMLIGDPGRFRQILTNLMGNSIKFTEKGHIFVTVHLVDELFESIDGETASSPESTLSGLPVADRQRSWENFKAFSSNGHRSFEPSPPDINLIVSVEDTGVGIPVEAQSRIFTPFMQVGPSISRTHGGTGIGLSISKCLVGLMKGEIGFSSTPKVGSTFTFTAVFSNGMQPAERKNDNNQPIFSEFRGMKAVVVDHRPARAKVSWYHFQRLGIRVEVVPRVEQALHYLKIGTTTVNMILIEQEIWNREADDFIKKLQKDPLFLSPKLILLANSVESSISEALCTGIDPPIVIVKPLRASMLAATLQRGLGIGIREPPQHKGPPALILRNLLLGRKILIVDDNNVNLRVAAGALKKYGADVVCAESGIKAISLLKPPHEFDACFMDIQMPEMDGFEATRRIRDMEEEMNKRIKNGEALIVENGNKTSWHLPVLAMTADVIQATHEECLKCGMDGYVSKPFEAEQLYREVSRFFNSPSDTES

Nicotiana tabacum [2] = experiment: Cytokinin-like effect in tobacco assessed as stimulation of callus growth at 100 umol/L relative to 6-benzylaminopurine; type: functional
How it was run: (§1)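 Cytokinin-dependent tobacco callus growth in 6-well plates, 3 mL MS medium per well, otherwise per published protocol. Compounds from DMSO stocks diluted into medium, final DMSO ≤0.2%. Five replicates per concentration, whole test repeated at least three times. Activity expressed relative to BAP set at 100 (reference 10^-6 M BAP) at the optimal concentration.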

Triticum aestivum = experiment: Cytokinin-like effect in wheat assessed as retention of chlorophyll in excised leaves at 100 umol/L by senescence assay relative to 6-benzylaminopurine; type: functional; settings: at 100 µM
[3] = biological target: T2, Cytokinin dehydrogenase 2 (Arabidopsis thaliana, UniProt Q9FUJ3); experiment: Inhibition of sArabidopsis thaliana CKX2 expressed in Saccharomyces cerevisiae 23344c ura-
T2 sequence (Q9FUJ3 whole entry): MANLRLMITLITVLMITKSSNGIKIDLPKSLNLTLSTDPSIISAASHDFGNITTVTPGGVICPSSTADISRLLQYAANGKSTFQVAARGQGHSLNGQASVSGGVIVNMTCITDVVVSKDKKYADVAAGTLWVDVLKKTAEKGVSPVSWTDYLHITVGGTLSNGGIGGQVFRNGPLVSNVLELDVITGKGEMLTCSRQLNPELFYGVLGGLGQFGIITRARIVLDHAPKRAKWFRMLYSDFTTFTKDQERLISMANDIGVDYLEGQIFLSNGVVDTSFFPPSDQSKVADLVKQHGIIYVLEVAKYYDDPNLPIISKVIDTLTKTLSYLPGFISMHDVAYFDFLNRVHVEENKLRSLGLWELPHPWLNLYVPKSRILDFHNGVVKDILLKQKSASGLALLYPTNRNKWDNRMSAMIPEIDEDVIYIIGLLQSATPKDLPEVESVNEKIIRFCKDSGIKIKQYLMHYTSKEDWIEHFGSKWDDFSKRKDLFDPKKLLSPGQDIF

Nicotiana tabacum [4] = experiment: Cytokinin-like effect in tobacco assessed as stimulation of callus growth at 10 umol/L relative to 6-benzylaminopurine; type: functional; settings: at 10 µM
Histidine kinase 4 = Histidine kinase 4 (Arabidopsis thaliana, UniProt Q9C5U0); experiment: Activation of Arabidopsis thaliana AHK4/CRE1 receptor expressed in Escherichia coli KMI001 by beta-galactosidase activity
Amaranthus [5] = experiment: Cytokinin-like effect in Amaranthus cotyledons assessed as dark induction of betacyanin synthesis at 10 umol/L relative to 6-benzylaminopurine; type: functional
How it was run: (§2)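 Dark induction of betacyanin synthesis in Amaranthus cotyledons, per previously published protocol. Compounds from DMSO stocks diluted into medium, final DMSO ≤0.2%. Five replicates per concentration, whole test repeated at least three times. Relative activity taken at the optimal concentration against BAP set at 100 (reference 10^-5 M BAP).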

Nicotiana tabacum [6] = experiment: Toxicity in tobacco assessed as inhibition of callus growth at 100 uM; settings: in vivo
How it was run: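 Tobacco callus growth dose-response up to 100 µM in 6-well plates with 3 mL MS medium per well. Compounds from DMSO stocks diluted into medium, final DMSO ≤0.2%. Five replicates per concentration. Readings compared against a control treatment with no cytokinin.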

Nicotiana tabacum [7] = experiment: Cytokinin-like effect in tobacco assessed as stimulation of callus growth at 1 umol/L relative to 6-benzylaminopurine; type: functional; how it was run: as §1
Amaranthus [8] = experiment: Cytokinin-like effect in Amaranthus cotyledons assessed as dark induction of betacyanin synthesis at 0.1 umol/L relative to 6-benzylaminopurine; type: functional; how it was run: as §2
Nicotiana tabacum [9] = experiment: Cytokinin-like effect in tobacco assessed as stimulation of callus growth at 0.1 umol/L relative to 6-benzylaminopurine; type: functional; how it was run: as §1

Chain of Histidine kinase 4 (Q9C5U0 whole entry): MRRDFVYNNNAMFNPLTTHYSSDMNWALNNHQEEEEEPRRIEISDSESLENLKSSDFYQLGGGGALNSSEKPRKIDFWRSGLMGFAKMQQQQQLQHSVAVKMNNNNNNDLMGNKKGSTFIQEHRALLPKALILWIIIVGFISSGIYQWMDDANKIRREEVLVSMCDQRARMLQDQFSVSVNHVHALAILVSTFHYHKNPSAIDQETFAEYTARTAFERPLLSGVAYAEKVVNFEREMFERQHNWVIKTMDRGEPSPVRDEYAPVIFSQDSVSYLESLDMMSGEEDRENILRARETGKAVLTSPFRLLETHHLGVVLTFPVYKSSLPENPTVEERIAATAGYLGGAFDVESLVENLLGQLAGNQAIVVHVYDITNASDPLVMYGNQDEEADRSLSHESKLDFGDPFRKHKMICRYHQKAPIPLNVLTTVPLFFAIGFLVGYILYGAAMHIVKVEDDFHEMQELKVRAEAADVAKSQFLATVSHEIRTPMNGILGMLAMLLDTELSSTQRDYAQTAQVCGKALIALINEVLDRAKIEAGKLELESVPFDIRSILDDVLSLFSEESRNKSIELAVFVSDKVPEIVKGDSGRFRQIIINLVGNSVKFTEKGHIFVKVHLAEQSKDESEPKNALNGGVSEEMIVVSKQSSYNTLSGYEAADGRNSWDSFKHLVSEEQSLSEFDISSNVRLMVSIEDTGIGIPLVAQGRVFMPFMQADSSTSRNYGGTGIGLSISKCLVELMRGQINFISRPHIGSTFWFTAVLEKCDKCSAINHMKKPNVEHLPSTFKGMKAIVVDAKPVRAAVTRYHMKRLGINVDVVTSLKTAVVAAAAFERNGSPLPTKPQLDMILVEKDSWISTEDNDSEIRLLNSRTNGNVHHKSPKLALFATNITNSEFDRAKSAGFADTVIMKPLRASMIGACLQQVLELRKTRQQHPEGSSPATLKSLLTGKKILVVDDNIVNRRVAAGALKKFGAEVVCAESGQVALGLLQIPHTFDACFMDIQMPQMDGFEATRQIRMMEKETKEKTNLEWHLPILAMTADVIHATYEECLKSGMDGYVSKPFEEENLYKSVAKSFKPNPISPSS

Row | Compound | EC50 (Histidine kinase 3) [µM] | IC50 [3] [µM] | EC50 (Histidine kinase 4) [µM] | Activity (Amaranthus [1]) [%] | Activity (Nicotiana tabacum [2]) [%] | Activity (Triticum aestivum) [%] | Activity (Nicotiana tabacum [4]) [%] | Activity (Amaranthus [5]) [%] | Activity (Nicotiana tabacum [6]) | Activity (Nicotiana tabacum [7]) [%] | Activity (Amaranthus [8]) [%] | Activity (Nicotiana tabacum [9]) [%]
1 | COc1cccc(Nc2nc(N)nc3[nH]cnc23)c1 |  | 27 |  | 116 |  | 16 | 71 |  |  |  |  | 
2 | Oc1cccc(Nc2nc(Cl)nc3[nH]cnc23)c1 | 13 | 3.75 | 3.75 | 52 |  | 6 | 111 |  |  |  |  | 
3 | COc1cccc(Nc2nc(Cl)nc3[nH]cnc23)c1 | 21 | 1.9 | 7 | 149 |  | 11 | 103 |  |  |  |  | 
4 | COc1cccc(Nc2ncnc3[nH]cnc23)c1 | 2.3 | 12.4 | 31 | 124.5 |  | 13 | 42 |  |  |  |  | 
5 | COc1cccc(Nc2nc(SC)nc3[nH]cnc23)c1 |  | > 100 |  | 101 |  | 2 | 91 |  |  |  |  | 
6 | Oc1ccccc1Nc1nc(Cl)nc2nc[nH]c12 | 19 | > 100 | > 50 |  |  |  |  |  |  |  |  | 
7 | COc1ccc(Nc2nc(Cl)nc3[nH]cnc23)cc1 |  | > 100 |  | 60 |  | 19 | 76 |  |  |  |  | 
8 | Fc1cccc(Nc2nc(Cl)nc3[nH]cnc23)c1 | 6 | 7.5 | 24.8 | 147 |  | 15 |  |  |  | 101 |  | 
9 | COc1cccc(Nc2nc(Cl)nc3c2ncn3C)c1 |  | 61 |  | 69 |  | 30 | 76 |  |  |  |  | 
10 | C/C(=C\CNc1ncnc2[nH]cnc12)CO | 0.7 |  | 1.1 | 129.6 |  | 122 | 104.6 |  |  |  |  | 
11 | O=C(Nc1ccccc1)Nc1cnns1 [THIDIAZURON] | 0.95 | 29 | 1 |  |  | 108.7 |  |  |  |  | 121.1 | 102.3

Second part, led by results:

Row | EC50 (Histidine kinase 3) [µM] | IC50 [3] [µM] | EC50 (Histidine kinase 4) [µM] | Compound | Activity (Amaranthus [1]) [%] | Activity (Nicotiana tabacum [2]) [%] | Activity (Triticum aestivum) [%] | Activity (Nicotiana tabacum [4]) [%] | Activity (Amaranthus [5]) [%] | Activity (Nicotiana tabacum [6]) | Activity (Nicotiana tabacum [7]) [%] | Activity (Amaranthus [8]) [%] | Activity (Nicotiana tabacum [9]) [%]
12 | > 50 |  |  | c1ccc(Nc2ncnc3[nH]cnc23)cc1 | 52 | 47 | 14 |  |  |  |  |  | 
13 | 33 | > 100 |  | COc1ccccc1Nc1nc(Cl)nc2[nH]cnc12 | 63 |  | 29 | 100 |  |  |  |  | 
14 | 15.1 | 25.4 | > 50 | Clc1ccc(Nc2nc(Cl)nc3[nH]cnc23)cc1 | 139 |  | 10 | 77 |  |  |  |  | 
15 | 10.7 | 3.9 |  | Clc1cccc(Nc2nc(Cl)nc3[nH]cnc23)c1 |  |  | 11.5 | 95 | 119 |  |  |  | 
16 | 19 | 1 | 19 | COc1cccc(Nc2nc(F)nc3[nH]cnc23)c1 | 107 |  | 13.5 | 74 |  |  |  |  | 
17 | 16.5 | > 100 | 4.6 | Oc1ccc(Nc2nc(Cl)nc3[nH]cnc23)cc1 | 47.5 | 60 | 14 |  |  |  |  |  | 
18 |  | 14 |  | COc1cccc(Nc2nc([N+](=O)[O-])nc3[nH]cnc23)c1 | 43 | 35.5 | 15 |  |  |  |  |  | 
19 | 50 | 50 |  | Fc1ccc(Nc2nc(Cl)nc3[nH]cnc23)cc1 | 92 |  | 5 |  |  | Non-toxic | 99 |  | 
20 |  | > 100 |  | COc1cccc(Nc2nc(Cl)nc3c2ncn3C(C)C)c1 | 44 |  | 5 | 38 |  |  |  |  | 
21 | > 50 | 80 |  | Clc1nc(Nc2ccccc2)c2nc[nH]c2n1 | 139 |  | 23 |  |  |  | 103 |  | 
